According to ChEMBL document CHEMBL1134291, “The synthesis of a prodrug of doxorubicin designed to provide reduced systemic toxicity and greater target efficacy” (J Med Chem, 2001):
*1 amine or outer side, *2 acyl side, *3 side chain or, on linkers, in order; H or OH if unused. Where a SMILES comes first, the peptide text is derived from it. [ ]: non-standard residue; d: D form. The star is where a group is joined. Doxorubicin(3'-N) = COc1cccc2c1C(=O)c1c(O)c3c(c(O)c1C2=O)C[C@@](O)(C(=O)CO)C[C@@H]3O[C@H]1C[C@H](N*)[C@H](O)[C@H](C)O1; X1 = COc1cccc2c1C(=O)c1c(O)c3c(c(O)c1C2=O)C[C@@](O)(C(=O)CO)C[C@@H]3OC1CC(N*)C(O)C(C)O1; Glutaryl = O=C(CCCC(=O)[*:2])[*:1]; Hyp = O=C(O)[C@@H]1C[C@@H](O)CN1; Chg = N[C@H](C(=O)O)C1CCCCC1; Orn = NCCC[C@H](N)C(=O)O

Key:
DuPro = experiment: Concentration required to kill 50% of tumor cells in PSA nonproducing DuPRO human prostate cancer cell line; type: functional, cell-based
LNCaP [1] = experiment: Concentration required to kill 50% of tumor cells in PSA producing LNCaP human prostate cancer cell line; type: functional, cell-based
Mus musculus [2] = experiment: Maximum nonlethal drug dose which could be administered (ip) to non tumor bearing nude mice for 5 consecutive days; type: functional
LNCaP [3] = experiment: Percentage PSA reduction relative to vehicle control following intraperitoneal injection of conjugate dose for 5 consecutive days to nude mice bearing LNCaP tumor xenografts; type: functional, Homo sapiens
Mus musculus [4] = experiment: Percentage weight reduction relative to vehicle control following intraperitoneal (ip) injection of conjugate dose for 5 consecutive days to nude mice bearing LNCaP tumor xenografts( 7.6 umol/kg dose); type: functional
PSA = experiment: Time required for PSA to hydrolyze 50% (t1/2); type: ADME; conditions: PSA (enzyme)
Mus musculus [5] = experiment: Percentage weight reduction relative to vehicle control following intraperitoneal (ip) injection of conjugate dose for 5 consecutive days to nude mice bearing LNCaP tumor xenografts(14.8 umol/kg dose); type: functional
Mus musculus [6] = experiment: Percentage weight reduction relative to vehicle control following intraperitoneal (ip) injection of conjugate dose for 5 consecutive days to nude mice bearing LNCaP tumor xenografts( 22.7 umol/kg dose); type: functional
In short: (§1)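 Nude mice carrying xenografts of PSA-secreting human prostate LNCaP cells received the conjugate intraperitoneally once daily for 5 consecutive days. Circulating PSA and tumor weight were each expressed as percent reduction against vehicle-treated controls.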

Mus musculus [7] = experiment: Percentage weight reduction relative to vehicle control following intraperitoneal (ip) injection of conjugate dose for 5 consecutive days to nude mice bearing LNCaP tumor xenografts(36.6 umol/kg dose); type: functional; in short: as §1
Mus musculus [8] = experiment: Percentage weight reduction relative to vehicle control following intraperitoneal (ip) injection of conjugate dose for 5 consecutive days to nude mice bearing LNCaP tumor xenografts( 22.4 umol/kg dose); type: functional
Mus musculus [9] = experiment: Percentage weight reduction relative to vehicle control following intraperitoneal (ip) injection of conjugate dose for 5 consecutive days to nude mice bearing LNCaP tumor xenografts( 29.3 umol/kg dose); type: functional
Mus musculus [10] = experiment: Percentage weight reduction relative to vehicle control following intraperitoneal (ip) injection of conjugate dose for 5 consecutive days to nude mice bearing LNCaP tumor xenografts( 21.5 umol/kg dose); type: functional
Mus musculus [11] = experiment: Percentage weight reduction relative to vehicle control following intraperitoneal (ip) injection of conjugate dose for 5 consecutive days to nude mice bearing LNCaP tumor xenografts (2.8 umol/kg dose); type: functional

Compound	EC50 (DuPro)	EC50 (LNCaP [1])	half-life (PSA)	further results
COc1cccc2c1C(=O)c1c(O)c3c(c(O)c1C2=O)C[C@@](O)(C(=O)CO)C[C@@H]3OC1CC(NC(=O)[C@H](N)CC(C)C)C(O)C(C)O1 (some centres undefined)	14 µM	6.7 µM	–	MTD (Mus musculus [2]): 7.6 µM/kg; Reduction (LNCaP [3]): 10%; Reduction (Mus musculus [4]): -5%
COc1cccc2c1C(=O)c1c(O)c3c(c(O)c1C2=O)C[C@@](O)(C(=O)CO)C[C@@H]3O[C@H]1C[C@H](NC(=O)[C@H](C)NC(=O)[C@H](C)NC(=O)[C@H](C)NC(C)=O)[C@H](O)[C@H](C)O1	> 100 µM	> 100 µM	–	–
COc1cccc2c1C(=O)c1c(O)c3c(c(O)c1C2=O)C[C@@](O)(C(=O)CO)C[C@@H]3OC1CC(NC(=O)[C@H](CC(C)C)NC(=O)[C@H](CO)NC(=O)[C@H](CCC(N)=O)NC(=O)[C@H](Cc2ccc(O)cc2)NC(=O)[C@H](CO)NC(=O)[C@H](C)NC(=O)[C@H](CCCN)NC(C)=O)C(O)C(C)O1 (some centres undefined)	> 100 µM	7.3 µM	40 min	MTD (Mus musculus [2]): 29.7 µM/kg; Reduction (LNCaP [3]): 70%; Reduction (Mus musculus [5]): 57%
COc1cccc2c1C(=O)c1c(O)c3c(c(O)c1C2=O)C[C@@](O)(C(=O)CO)C[C@@H]3OC1CC(NC(=O)[C@H](CC(C)C)NC(=O)[C@H](CO)NC(=O)[C@@H](CCC(N)=O)NC(=O)[C@@H](NC(=O)[C@H](CO)NC(=O)[C@H](C)NC(=O)C2CC(O)CN2C(C)=O)C2CCCCC2)C(O)C(C)O1 (some centres undefined)	> 100 µM	4.5 µM	20 min	MTD (Mus musculus [2]): 22.7 µM/kg; Reduction (LNCaP [3]): 96%; Reduction (Mus musculus [6]): 81%
COc1cccc2c1C(=O)c1c(O)c3c(c(O)c1C2=O)C[C@@](O)(C(=O)CO)C[C@@H]3O[C@H]1C[C@H](NC(=O)[C@H](CC(C)C)NC(=O)[C@H](CO)NC(=O)[C@H](C)NC(=O)[C@H](CO)NC(=O)[C@H](CCC(N)=O)NC(=O)[C@H](Cc2ccc(O)cc2)NC(=O)[C@H](CO)NC(=O)[C@H](C)NC(=O)[C@H](CCCCN)NC(=O)[C@H](CC(N)=O)NC(=O)[C@H](C)NC(C)=O)[C@H](O)[C@H](C)O1 (Ac-ANKASYQSASL-{Doxorubicin(3'-N)})	> 100 µM	12.5 µM	30 min	–
COc1cccc2c1C(=O)c1c(O)c3c(c(O)c1C2=O)C[C@@](O)(C(=O)CO)C[C@@H]3O[C@H]1C[C@H](NC(=O)[C@H](CC(C)C)NC(=O)[C@H](CO)NC(=O)[C@H](CO)NC(=O)[C@H](CCC(N)=O)NC(=O)[C@H](Cc2ccc(O)cc2)NC(=O)[C@H](CO)NC(=O)[C@H](C)NC(=O)[C@H](CCCCN)NC(=O)[C@H](CC(N)=O)NC(=O)[C@H](C)NC(C)=O)[C@H](O)[C@H](C)O1 (Ac-ANKASYQSSL-{Doxorubicin(3'-N)}) [listing 1 of 2 here]	> 100 µM	6.3 µM	–	–
COc1cccc2c1C(=O)c1c(O)c3c(c(O)c1C2=O)C[C@@](O)(C(=O)CO)C[C@@H]3O[C@H]1C[C@H](NC(=O)[C@H](CC(C)C)NC(=O)[C@H](CO)NC(=O)[C@H](CO)NC(=O)[C@H](CCC(N)=O)NC(=O)[C@H](Cc2ccc(O)cc2)NC(=O)[C@H](CO)NC(=O)[C@H](C)NC(=O)[C@H](CCCCN)NC(=O)[C@H](CC(N)=O)NC(=O)[C@H](C)NC(C)=O)[C@H](O)[C@H](C)O1 (Ac-ANKASYQSSL-{Doxorubicin(3'-N)}) [listing 2 of 2 here]	–	–	–	MTD (Mus musculus [2]): >36.6 µM/kg; Reduction (LNCaP [3]): 87%; Reduction (Mus musculus [7]): 81%
COc1cccc2c1C(=O)c1c(O)c3c(c(O)c1C2=O)C[C@@](O)(C(=O)CO)C[C@@H]3O[C@H]1C[C@H](NC(=O)[C@H](CC(C)C)NC(=O)[C@H](CO)NC(=O)[C@H](CO)NC(=O)[C@H](CO)NC(=O)[C@H](CCC(N)=O)NC(=O)[C@H](Cc2ccc(O)cc2)NC(=O)[C@H](CO)NC(=O)[C@H](C)NC(=O)[C@H](CCCCN)NC(=O)[C@H](CC(N)=O)NC(=O)[C@H](C)NC(C)=O)[C@H](O)[C@H](C)O1 (Ac-ANKASYQSSSL-{Doxorubicin(3'-N)})	117 µM	7 µM	30 min	–
COc1cccc2c1C(=O)c1c(O)c3c(c(O)c1C2=O)C[C@@](O)(C(=O)CO)C[C@@H]3OC1CC(NC(=O)[C@H](CC(C)C)NC(=O)[C@H](CO)NC(=O)[C@H](CCC(N)=O)NC(=O)[C@H](Cc2ccc(O)cc2)NC(=O)[C@H](CO)NC(=O)[C@H](C)NC(=O)[C@H](CCCCN)NC(C)=O)C(O)C(C)O1 (some centres undefined) (Ac-KASYQSL-X1)	100 µM	4.8 µM	30 min	–
COc1cccc2c1C(=O)c1c(O)c3c(c(O)c1C2=O)C[C@@](O)(C(=O)CO)C[C@@H]3OC1CC(NC(=O)[C@H](CC(C)C)NC(=O)[C@H](CO)NC(=O)[C@H](CCC(N)=O)NC(=O)[C@@H](NC(=O)[C@H](CO)NC(=O)[C@H](C)NC(=O)[C@H](CCCCN)NC(C)=O)C2CCCCC2)C(O)C(C)O1 (some centres undefined) (Ac-KAS[Chg]QSL-X1) [listing 1 of 2 here]	> 100 µM	4.5 µM	–	–
COc1cccc2c1C(=O)c1c(O)c3c(c(O)c1C2=O)C[C@@](O)(C(=O)CO)C[C@@H]3OC1CC(NC(=O)[C@H](CC(C)C)NC(=O)[C@H](CO)NC(=O)[C@H](CCC(N)=O)NC(=O)[C@@H](NC(=O)[C@H](CO)NC(=O)[C@H](C)NC(=O)[C@H](CCCCN)NC(C)=O)C2CCCCC2)C(O)C(C)O1 (some centres undefined) (Ac-KAS[Chg]QSL-X1) [listing 2 of 2 here]	–	–	–	MTD (Mus musculus [2]): 29.9 µM/kg; Reduction (LNCaP [3]): 95%; Reduction (Mus musculus [8]): 73%
COc1cccc2c1C(=O)c1c(O)c3c(c(O)c1C2=O)C[C@@](O)(C(=O)CO)C[C@@H]3OC1CC(NC(=O)[C@H](CC(C)C)NC(=O)[C@H](CO)NC(=O)[C@H](CCC(N)=O)NC(=O)[C@@H](NC(=O)[C@H](CO)NC(=O)[C@H](C)NC(=O)[C@@H]2CCCN2C(C)=O)C2CCCCC2)C(O)C(C)O1 (some centres undefined) (Ac-PAS[Chg]QSL-X1)	> 100 µM	7.4 µM	45 min	–
COc1cccc2c1C(=O)c1c(O)c3c(c(O)c1C2=O)C[C@@](O)(C(=O)CO)C[C@@H]3OC1CC(NC(=O)[C@H](CC(C)C)NC(=O)[C@H](CO)NC(=O)[C@H](CO)NC(=O)[C@H](CO)NC(=O)[C@H](CCC(N)=O)NC(=O)[C@H](Cc2ccc(O)cc2)NC(=O)[C@H](CCCN)NC(C)=O)C(O)C(C)O1 (some centres undefined) (Ac-[Orn]YQSSSL-X1)	> 100 µM	7 µM	120 min	MTD (Mus musculus [2]): 33 µM/kg; Reduction (LNCaP [3]): 93%; Reduction (Mus musculus [9]): 80%
COc1cccc2c1C(=O)c1c(O)c3c(c(O)c1C2=O)C[C@@](O)(C(=O)CO)C[C@@H]3O[C@H]1C[C@H](NC(=O)[C@H](CC(C)C)NC(=O)[C@H](CO)NC(=O)[C@H](CCC(N)=O)NC(=O)[C@@H](NC(=O)[C@H](CO)NC(=O)[C@H](C)NC(=O)[C@@H]2C[C@@H](O)CN2C(=O)CCCC(=O)O)C2CCCCC2)[C@H](O)[C@H](C)O1 (Glutaryl-[Hyp]AS[Chg]QSL-{Doxorubicin(3'-N)}) [listing 1 of 2 here]	> 100 µM	5 µM	30 min	–
COc1cccc2c1C(=O)c1c(O)c3c(c(O)c1C2=O)C[C@@](O)(C(=O)CO)C[C@@H]3O[C@H]1C[C@H](NC(=O)[C@H](CC(C)C)NC(=O)[C@H](CO)NC(=O)[C@H](CCC(N)=O)NC(=O)[C@@H](NC(=O)[C@H](CO)NC(=O)[C@H](C)NC(=O)[C@@H]2C[C@@H](O)CN2C(=O)CCCC(=O)O)C2CCCCC2)[C@H](O)[C@H](C)O1 (Glutaryl-[Hyp]AS[Chg]QSL-{Doxorubicin(3'-N)}) [listing 2 of 2 here]	–	–	–	MTD (Mus musculus [2]): 28.6 µM/kg; Reduction (LNCaP [3]): 95%; Reduction (Mus musculus [10]): 87%
COc1cccc2c1C(=O)c1c(O)c3c(c(O)c1C2=O)C[C@@](O)(C(=O)CO)C[C@@H]3O[C@H]1C[C@H](N)[C@H](O)[C@H](C)O1 [DOXORUBICIN]	1.8 µM	0.7 µM	–	MTD (Mus musculus [2]): 2.8 µM/kg; Reduction (LNCaP [3]): 16%; Reduction (Mus musculus [11]): 6%
Ac-ANKASYQSASTE-NH2	–	–	50 min	–
Ac-ANKASYQSSSTE-NH2	–	–	105 min	–
Ac-ANKISYQSAKTE-NH2	–	–	125 min	–
Ac-ANKISYQSASTE-NH2	–	–	145 min	–
Ac-ANKISYQSSKTE-NH2	–	–	110 min	–
Ac-ANKISYQSSSTE-NH2	–	–	> 240 min	–
Ac-ANKISYYSSSTE-NH2	–	–	150 min	–
H-ANKISYQSS-OH	–	–	> 240 min	–
H-ANKISYQSSSTE-OH	–	–	105 min	–
H-SQKANKISYQSSSTEERRLHYGENG-OH	–	–	25 min	–
H-SYQSSSTE-OH	–	–	> 180 min	–
